Source: PubChem (several laboratories)
NALP1 yeast inh = NALP1 inflammasome inhibitors in reconstituted yeast, colorimetric, S. cerevisiae, triplicate retest; S. cerevisiae NALP1/ASC/caspase-1 growth, X-gal OD620, 72 h; inhibition, % at 10 µM; AID 2071, 2009; 280,000 compounds, 0.61% hits; in the data active = inhibition mostly above about 24%, no sharp cut-off; inactive = mostly below about 32%
VIM-2 inh = VIM-2 metallo-beta-lactamase inhibitors, primary screen, biochemical, epi-absorbance readout, Pseudomonas aeruginosa enzyme; inhibition, % at 5.6 µM; purified VIM-2, nitrocefin hydrolysis, epi-absorbance fluorescence; 290,000 compounds, 0.89% hits;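 active = inhibition above the mean of all tested compounds plus 3 SD, cutoff set per screening run, cut at about 7.5% in these data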;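 also: red hydrolysis product quenches plate fluorescence so inhibitors raise well fluorescence; 0% = enzyme with DMSO and 100% = DMSO without enzyme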
NALP3 yeast inh = NALP3 inflammasome inhibitors in reconstituted yeast, primary screen, luminescence, uHTS. Yeast reconstituted NLRP3/ASC/caspase-1, beta-gal luminescence, 24 h. inhibition, % at 10 µM. 330,000 compounds, 0.39% hits;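 active = inhibition of 50% or more; inactive = inhibition below 50%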;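 also: plate controls were induced DMSO wells for no effect and uninduced yeast grown without galactose for full effect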
PolyA inhibitor = polyadenylation inhibitors in yeast reporter cells, primary screen, luminescence, S. cerevisiae; activity score, % at 12 µM; S. cerevisiae SKY197-pL101 polyadenylation reporter, beta-gal luminescence; efflux-impaired pdr1/pdr3 knockout yeast; score 100 = 6 SD above DMSO; 300,000 compounds, 0.02% hits;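 active = lowest replicate activity score at least 50, where 100 means six control SD above control mean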;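 also: yeast exposed to compound for 9 h at 30 °C; higher score means more reporter readthrough which indicates perturbed polyadenylation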
IMP-1 inh = IMP-1 metallo-beta-lactamase inhibitors, primary screen, biochemical, epi-absorbance readout, Pseudomonas aeruginosa enzyme | 290,000 compounds, 0.45% hits | purified IMP-1, nitrocefin hydrolysis, epi-absorbance fluorescence | metallo-beta-lactamase IMP-1 (Pseudomonas aeruginosa) | inhibition, % at 5.6 µM;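 active = inhibition above the mean plus 3 SD of all compounds in the same screening run, cut at about 4.5% in these data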;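 also: 0% = IMP-1 with DMSO and 100% = DMSO wells lacking enzyme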
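System: purified IMP-1 / Input: IMP-1 dispensed at 0.2 nM / Medium: 50 mM HEPES pH 7.1, 50 µM ZnSO4, 0.05% Brij 35 / Timing: 15 min enzyme–compound preincubation, then 25 min nitrocefin reaction, 25 °C / Technique: plate fluorescence quenching by hydrolysis product, ex 480/em 530 nm / Repeats: singlicate testing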
Mot1-301 SUMO = yeast Mot1-301 growth rescue at high temperature, primary screen, SUMOylation pathway inhibitor project, S. cerevisiae, ATP luminescence, 38.5C; S. cerevisiae Mot1-301 growth rescue; percent above DMSO median, 100 means doubled; growth rescue, % at 18.8 µM; 320,000 compounds, 1% hits; AID 2716, 2010;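 active = every valid replicate shows activation above 250% relative to neutral control wells; inactive = the rest, any valid replicate at or below 250%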;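 also: OY570 slx delta 5 strain wells were the positive control but not used for scaling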
NALP3 confirm = NALP3 inhibitors retested in yeast, confirmation, luminescence, single concentration; shares compounds with NALP3 yeast inh; yeast expressing human NALP3; inhibition, % at 10 µM; 1,300 compounds, 81% hits; AID 435006, 2010; in the data active = inhibition above about 48%
Casp1-ASC yeast = CASP1-PYCARD signaling inhibition in yeast, confirmatory test, counterassay for NLRP3 inhibitor program, one-dose | shares compounds with NALP3 yeast inh | inhibition, % at 10 µM | 1,000 compounds, 66% hits | yeast expressing Caspase-1-ASC, luminescence counter screen
NALP3 yeast rt = NALP3 inhibitors in yeast, repeat test, confirmation, luminescence, single concentration, retest | inhibition, % at 10 µM | shares compounds with NALP3 yeast inh | yeast expressing human NALP3, luminescence read-out | 1,000 compounds, 53% hits | AID 488794, 2010
* hit, by the source's call; ? = inconclusive; / = no result shown; + = active, no number. This is a sample that favours compounds with a hit; in the whole collection about 2.9% have one here. Rule as the data show it, unless noted: active = inhibition above about 50%; inactive = the rest.

SMILES | NALP1 yeast inh | VIM-2 inh | NALP3 yeast inh | PolyA inhibitor | IMP-1 inh | Mot1-301 SUMO | NALP3 confirm | Casp1-ASC yeast | NALP3 yeast rt
CCOc1ccc(C(=O)COC(=O)c2cccc(-n3cnnn3)c2)cc1 | 17 | -3 | 14 | 6 | -2 | 1 | / | / | /
O=S(=O)(c1ccc(Cl)cc1)c1snnc1-c1ccccc1 | 14 | -4 | 61* | -15 | -2 | 307* | 72* | 74* | 66*
O=C(NC(=S)/C(=C1\CCCCCN1)[N+](=O)[O-])c1ccccc1 | / | / | 59* | / | / | 1 | 54* | 64* | 44
CC(C)Cn1c(-c2ccncc2)n[nH]c1=S | -11 | 2 | 10 | 10 | -4 | 0 | / | / | /
Cn1nnnc1SCc1ccc(CSc2nnnn2C)cc1 | 0 | -3 | -9 | 11 | -1 | -23 | / | / | /
NCCc1nnc(SCc2ccc(F)cc2)o1 | 7 | 0 | 59* | -14 | -4 | 1 | 74* | 58* | 61*
O=C(CSc1ncnc2c1oc1ccccc12)NCc1ccc(F)cc1 | 8 | 0 | 55* | -18 | -4 | 12 | 63* | 43 | 29
CCCNC(=O)c1ccc(-c2nc3ccccc3s2)s1 | 19 | -2 | 58* | -15 | 1 | 7 | 76* | 32 | 33
Cc1nn(-c2ccc(Cl)cc2)c(=O)c2ccccc12 | 14 | -3 | 2 | -34 | -3 | / | / | / | /
CC(C)C(NC(=O)C12CC3CC(CC(C3)C1)C2)C(=O)NC1=NCCS1 (stereo unspecified) | 10 | -2 | 10 | -5 | -4 | / | / | / | /
Cc1cc(OCc2nc3ccccc3s2)ccc1N | -1 | -3 | 55* | -4 | -3 | 65 | 42 | / | /
O=C(c1ccccc1)n1ccc(-c2cnc(-c3ccccc3)s2)n1 | 4 | -3 | 62* | 32 | -2 | 4 | 60* | 25 | 10
CCOC(=O)c1nnn(-c2nonc2N)c1-c1ccc(F)cc1 | 4 | 1 | -3 | -8 | -2 | / | / | / | /
Cn1c(=O)c2ccccc2n2c(CCl)nnc12 | 16 | 0 | 7 | 9 | -1 | -6 | / | / | /
CC1=NNC(=O)/C1=C\c1cn(-c2ccccc2)nc1-c1cccs1 | 65* | -6 | 54* | -43 | -2 | -11 | 74* | / | /
CCC1(c2ccc(Cl)cc2)NC(=O)N(CC(=O)N2CCN(C(=O)c3ccco3)CC2)C1=O (stereo unspecified) | / | / | 12 | / | / | 0 | / | / | /
Cc1ccc(CS(=O)(=O)CCC(=O)NCc2ccccc2Cl)cc1 | -7 | -5 | 16 | 8 | -4 | 7 | / | / | /
CCOc1ccc(Nc2ccc(C(=O)O)cc2[N+](=O)[O-])cc1 | 14 | -2 | 24 | 7 | -3 | 98 | / | / | /
O=C(Nc1nsc(-c2ccccc2)n1)c1cccs1 | / | -3 | 54* | 10 | -3 | 2 | 65* | 40 | 49
O=C(NCCC1=CCCCC1)c1c(O)nc2sccn2c1=O | / | / | 67* | -10 | / | 0 | 79* | 48 | 56*
Nc1nc2ccccc2cc1S(=O)(=O)c1ccccc1 | 0 | -2 | 83* | -11 | -2 | 4 | 87* | / | /
Cc1ccc(S(=O)(=O)Oc2ccc(/C=C3/C(=N)N4C(=NC3=O)SN=C4S(C)(=O)=O)cc2)cc1 | 14 | 2 | 14 | -6 | -1 | 5 | / | / | /
NC(=NCCCCCCN=C(N)/N=C(\N)Nc1ccc(Cl)cc1)/N=C(\N)Nc1ccc(Cl)cc1 | 21 | -2 | 69* | 7 | -3 | -68 | 74* | 61* | 52*
COc1ccccc1C(=O)NCC(=O)NCC1(N2CCCCC2)CCCCC1 | / | / | 23 | -13 | / | 27 | / | / | /
Cc1ccccc1C(=O)Nc1nnc(SC(C)C)s1 | -15 | -1 | 51* | -3 | -1 | 1 | 38 | 71* | 63*
SMILES | NALP1 yeast inh | VIM-2 inh | NALP3 yeast inh | PolyA inhibitor | IMP-1 inh | Mot1-301 SUMO | NALP3 confirm | Casp1-ASC yeast | NALP3 yeast rt
O=C(NNC(=S)NC(=O)c1ccc(Br)cc1)c1ccc([N+](=O)[O-])cc1 | 4 | -3 | 53* | 13 | -2 | 1 | 37 | 37 | 54*
CC(=O)c1c(C)oc2c1C(=O)c1ccccc1C2=O | 48 | -1 | / | -31 | -2 | -66 | / | / | /
Cc1nc(SCc2ccc(OCCC(C)C)cc2)n[nH]1 | 29 | -1 | 76* | -34 | -2 | -11 | 84* | 93* | 89*
CCOC(=O)Cc1csc(NC(=O)c2cc(C)c(C)s2)n1 | / | / | 65* | / | / | 6 | 60* | 79* | 63*
Cc1onc(-c2c(F)cccc2Cl)c1C(=O)OCC(=O)NCc1ccccc1 | / | / | 12 | / | / | -6 | / | / | /
CN(CC(=O)Nc1ccc(C#N)cc1)Cc1ccc(Cl)cc1Cl | 14 | -5 | 65* | -20 | -3 | 3 | 59* | 59* | 46
CC(C)(C)c1ccc(-c2conc2N)cc1 | -76 | -4 | 59* | -12 | -4 | -11 | 69* | 66* | 48
Cc1ccc(-c2csc(NC(=O)c3cccc(C)c3)c2C(=O)O)cc1 | / | / | 65* | ? | / | -8 | 70* | 66* | 61*
Cc1ccc(CSCC(=O)NCc2ccc(F)cc2)cc1 | 1 | -1 | -1 | 6 | -2 | / | / | / | /
Cc1ccc(Nc2c(-c3ccccn3)nc3cc(C)ccn23)cc1 | -3 | 8.3* | 53* | 14 | -4 | / | 63* | 50* | 41
Cc1ccc(Cl)cc1NC(=O)C1CCCN1S(=O)(=O)c1ccc(-c2ccc(=O)[nH]n2)s1 (stereo unspecified) | -8 | 0 | 20 | 1 | 0 | -6 | / | / | /
O=C(Nc1ccc2c(c1)oc1ccccc12)c1cccnc1 | -2 | 0 | 74* | -17 | 0 | 11 | 60* | 44 | 40
Cc1ccc(C)c(N2N=C(C(=O)NCCN3C(=O)S/C(=C\c4cccnc4)C3=O)CCC2=O)c1 | / | / | 4 | 16 | / | -7 | / | / | /
